# High-throughput results: PubChem BioAssay, The Scripps Research Institute Molecular Screening Center
# Hits are enriched below; roughly 1.8% of the tested compounds scored in any of these assays.
# TCR CD3 inh – inhibitors of human TCR-CD3 interaction, primary screen, biochemical, fluorescence, TAMRA-labeled TCR probe; inhibition, % at 9.4 µM; 0.37% of 360,000 active;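 also: recombinant mutant TCR 2C K166C tagged with TAMRA read by polarization; 0% = receptor in buffer alone and 100% = receptor with positive control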
# Tn6 DDE FP – inhibitors of Tn6 peptide binding to fibrin DD(E), primary screen, biochemical, fluorescence polarization, human fibrin, Tn6 probe. Fibrinogen beta chain (Homo sapiens), P02675. Fibrin DD(E) TRITC-Tn6 fluorescence polarization displacement. inhibition, % at 8.3 µM. 0.21% of 370,000 active. AID 720509, 2013;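 active = inhibition above a per-campaign cutoff: mean of compounds within control limits plus 3 SD, cut at about 15% in these data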;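 also: 0% = median of all compound wells on the plate and 100% = blocking peptide control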
# Target sequence (P02675 whole entry, looked up): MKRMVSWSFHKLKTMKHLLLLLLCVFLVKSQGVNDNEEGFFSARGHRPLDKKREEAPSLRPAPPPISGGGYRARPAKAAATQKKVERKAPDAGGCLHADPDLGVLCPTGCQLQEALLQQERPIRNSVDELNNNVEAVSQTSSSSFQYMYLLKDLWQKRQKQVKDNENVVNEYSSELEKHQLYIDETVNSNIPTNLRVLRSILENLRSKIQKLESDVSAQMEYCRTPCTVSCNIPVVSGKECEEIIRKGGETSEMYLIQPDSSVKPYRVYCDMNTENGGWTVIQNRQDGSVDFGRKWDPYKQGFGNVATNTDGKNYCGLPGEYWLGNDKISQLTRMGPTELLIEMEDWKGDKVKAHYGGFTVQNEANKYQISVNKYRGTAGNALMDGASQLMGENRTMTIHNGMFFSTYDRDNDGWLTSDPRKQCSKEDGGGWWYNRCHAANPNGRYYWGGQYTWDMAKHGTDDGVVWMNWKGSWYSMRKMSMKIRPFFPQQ
# HTRA1 inh – HTRA1 serine protease inhibitors, primary screen, biochemical, fluorescence polarization, HTS; inhibition, % at 5.96 µM; Q92743; recombinant HTRA1, FP-rhodamine activity-based probe; 0.5% of 340,000 active; AID 504803, 2011; in the data active = inhibition above about 36%;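 also: 0% = enzyme with DMSO and 100% = wells lacking enzyme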
# SIAE inh – human SIAE inhibitors, primary screen, biochemical, fluorescence polarization, FP-Rh probe, 1536-well HTS. 0.69% of 370,000 active. inhibition, % at 9.66 µM. SIAE FP-Rh probe binding;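 active = inhibition above a cutoff: mean of compounds within the control limits plus 3 SD of those, cut at about 17% in these data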;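 also: 0% = plate median of compound wells and 100% = probe without SIAE protein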
# ABHD4 inh – ABHD4 inhibitors, primary screen, biochemical, fluorescence polarization, mouse; (Lyso)-N-acylphosphatidylethanolamine lipase (Mus musculus), Q8VD66; purified mABHD4, FP-Rh probe fluorescence polarization; inhibition, % at 8.92 µM; 0.54% of 370,000 active;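 active = inhibition exceeding the mean over every tested compound plus 3 SD, cut at about 30% in these data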;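 also: 0% = plate median of compound wells and 100% = S159A mutant with DMSO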
#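 assay system = mABHD4 protein | compound dosing = single nominal dose of 8.92 µM, 0.89% DMSO final | read-out basis = percent inhibition of probe binding, normalized to plate controls | schedule = Enzyme–compound pre-incubation 45 min, then probe 60 min, both 25 °C | detection = fluorescence polarization, excitation 525 nm, emission 598 nm, BODIPY TMR filters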
# DDE Tn7 FP inh – inhibitors of Tn7 peptide binding to fibrin DD(E), primary screen, biochemical, fluorescence polarization, human fibrin, Tn7 probe. 0.13% of 370,000 active. AID 720508, 2013. Fibrinogen beta chain (Homo sapiens), P02675. inhibition, % at 8.3 µM. FP displacement of FITC-Tn7 peptide from fibrin DD(E); 0% = median of compound wells per plate;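 active = inhibition above the mean of compounds falling within the control limits plus 3 SD of them, cut at about 14% in these data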;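 also: 0% = plate median of compound wells and 100% = 10 µM Aha-Tn7 peptide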
#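 Assay system: Fibrin-DD(E) protein isolated from polymerized human fibrin clots; read-out basis: percent inhibition; medium: Tris/NaCl/CaCl2 buffer, pH 7.8; signal: FP measurement; incubation: 10 min plus 3 h, room temperature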
# BSA probe FL – compounds interfering with TAMRA-BSA probe, counter-screen for TCR-CD3 interaction inhibitor project, biochemical, fluorescence, TAMRA-labeled BSA; shares compounds with TCR CD3 inh; TAMRA-labeled BSA probe fluorescence counterscreen; inhibition, % at 9.4 µM; 10% of 1,200 active; in the data active = inhibition above about 23%;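 also: 0% = buffer low control and 100% = reference high control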
# TCR-CD3 inh conf – TCR-CD3 interaction inhibitors, retest, confirmation, biochemical, fluorescence, TAMRA-labeled TCR probe; shares compounds with TCR CD3 inh; 48% of 1,200 active; TAMRA-labeled TCR probe fluorescence binding assay; inhibition, % at 9.4 µM; AID 652036, 2013
# * = called active by the depositor; · = no result shown. Rule as the data show it, unless noted: active = inhibition above about 19%; inactive = the rest.
SMILES,TCR CD3 inh,Tn6 DDE FP,HTRA1 inh,SIAE inh,ABHD4 inh,DDE Tn7 FP inh,BSA probe FL,TCR-CD3 inh conf
Cc1cccc(/C=N/NC(=O)c2c(-c3ccccc3)noc2C)c1O,24*,-3,18,5,-3,-3,-7,18
Cc1sc2ncnc(N/N=C/c3ccc(O)cc3)c2c1C,1,-1,20,-2,18,1,·,·
O=C(CSc1nc2ccccc2s1)N/N=C/c1cc([N+](=O)[O-])ccc1O,34*,2,0,0,19,2,-11,31*
CC(C)C(=O)Nc1ccc(C(=O)NNC(=S)NC(=O)c2ccccc2[N+](=O)[O-])cc1,26*,7,6,4,3,-3,-1,33*
CCCCC(=O)Nc1ccc(C(N)=O)cc1,6,-13,-4,0,1,-7,·,·
Cc1ccc(-c2nn(-c3ccccc3)cc2C(=O)N2CCN(C3CCS(=O)(=O)C3)CC2)cc1 (stereo not drawn),-5,-2,3,1,-1,2,·,·
Oc1ccc(C=NNC(=S)Nc2ccc(F)cc2)c(O)c1,20*,-1,34,13,19,8,-15,9
COc1cc(/C=N/n2c(=S)[nH]nc(C)c2=O)cc([N+](=O)[O-])c1O,0,4,·,-3,5,3,·,·
COc1ccc(/C=C/C(=O)NC(=S)NNC(=O)c2cccnc2)cc1OC,27*,3,4,1,10,0,-7,18
O=C(c1cccc(N2C(=O)C3C4C=CC(C4)C3C2=O)c1)N1CCN(c2ccccc2F)CC1 (stereo not drawn),0,2,-4,-3,3,0,·,·
O=S(=O)(c1ccc2nc(-c3ccccc3)[nH]c2c1)N1CCN(c2ccc(Cl)cc2)CC1,38*,1,-14,-40,-22,8,-5,10
CCOc1cc(N2CCOCC2)c(OCC)cc1NC(=O)COC(=O)c1ccc(Cl)nc1,0,-3,-2,6,3,-4,·,·
Cn1c(=O)oc2cc(S(=O)(=O)N3CCN(CCO)CC3)ccc21,·,-6,·,9,5,7,·,·
CC(C)(C)c1cc(CCC(=O)NNC(=O)c2ccncc2)cc(C(C)(C)C)c1O,4,1,5,13,2,2,·,·
C[C@]12c3[nH]c4ccc(Cl)cc4c3CCN1C(=O)[C@@H](CC(=O)NCCN1CCOCC1)C[C@@H]2C(=O)N1CCCCC1,36*,-7,3,-3,4,2,3,2
CC(C)Cc1nc2sc3c(=O)[nH]cnc3c2c2c1CCCC2,20*,1,-5,2,6,-3,5,7
Cc1nn(-c2ccccc2)c(C)c1C(=O)OCC(=O)Nc1ccccc1Cl,-5,-1,2,9,-10,6,·,·
O=C(N/N=C/c1ccoc1)c1cc(O)cc(O)c1,20*,3,13,9,16,-1,-4,23*
Cc1ccccc1OCCN(C#N)c1nc(N(C)C)nc(N(C)C)n1,0,-1,2,-6,7,-3,·,·
COC(=O)C[C@@H]1CC[C@@H]2[C@@H](COc3ccc(NC(C)=O)cc3C(=O)N2C)O1,·,-10,·,0,3,0,·,·
COc1cc(OC)cc(C(=O)NNC(=S)NC(=O)c2cccnc2)c1,23*,7,6,3,7,-1,-3,20*
COc1ccc(/C=N\NC(=S)SCN2C(=O)C3CCC(C)(C2=O)C3(C)C)cc1 (stereo not drawn),4,4,-1,-3,1,0,·,·
O=C(N/N=C/c1cccc([N+](=O)[O-])c1)c1ccc(COc2ccccc2-c2ccccc2)cc1,50*,-2,-27,-19,-7,14,21,50*
CCOC(=O)c1c(-c2ccc(OC)cc2)oc2cc(Br)c(O)cc12,6,6,-16,2,11,-1,·,·
COc1ccc(NC(=O)CCCNC(=O)Cn2cnc3sc(C)c(C)c3c2=O)c(OC)c1,72*,3,7,-3,0,3,-4,1
SMILES,TCR CD3 inh,Tn6 DDE FP,HTRA1 inh,SIAE inh,ABHD4 inh,DDE Tn7 FP inh,BSA probe FL,TCR-CD3 inh conf
CCn1c(C)nc2cc(C(=O)NNC(=S)NC(=O)c3ccccc3)ccc21,34*,8,3,2,4,3,-6,28*
O=C(c1ccc(F)c(S(=O)(=O)N2CCOCC2)c1)N1CCN(c2ccc(F)cc2)CC1,-3,-1,7,3,-2,-6,·,·
O=C1Nc2ccccc2N(O)N1c1cc(-c2ccccc2)[nH]n1,4,5,1,3,2,1,·,·
COc1cc(/C=N/NC(=O)COc2ccc(Cl)cc2)ccc1OS(=O)(=O)c1ccc(C)cc1,57*,5,-75,1,-41,0,13,36*
COc1ccccc1NC(=O)c1c(Nc2ccccc2C)sc(C(=O)Nc2cccc(Cl)c2)c1N,21*,-9,-66,-71,-71,-6,6,12
C=CCS(=O)(=O)N1CCCC(Cc2ccccc2C)(C(=O)OCC)C1 (stereo not drawn),1,4,0,8,-9,0,·,·
Fc1ccccc1-c1nc(N2CCCCC2)c2ccccc2n1,28*,4,-10,-5,2,2,14,7
COCCNC(=S)N/N=C(\C)c1ccc(O)cc1,-4,-5,1,-1,-7,1,·,·
COCCn1c(=NC(=O)c2cc(-c3cccs3)nc3ccccc23)sc2cc(S(N)(=O)=O)ccc21,29*,-6,-139,-118,-113,6,2,21*
COC(=O)C1=C(C)N(Cc2ccccc2C(F)(F)F)C(=NCc2ccc(OC)cc2)NC1c1ccccc1 (stereo not drawn),4,4,·,9,13,-3,·,·
COc1cc2cccc(OC)c(=O)c2c(O)c1OC,-12,-2,11,-1,3,9,·,·
COc1ccc(C(=O)CN2C(=O)NC3(CCc4ccccc43)C2=O)cc1 (stereo not drawn),-4,-1,-5,-4,-1,-5,·,·
COc1ccc(C(=O)NC(=S)NNC(=O)c2cccnc2)cc1,24*,11,8,5,5,7,-1,18
CCCSc1nnc(NC(=O)CSc2sc3c(O)cc(=O)[nH]c3c2C#N)s1,31*,-5,-29,-38,0,-3,-18,12
